pIC50: −log10 of the molar value.
Assays:
HepG2 [1] = assay: Induction of apoptosis in human HepG2 cells assessed as caspase-3 activity at 10 uM after 48 hrs by colorimetric assay relative to control; type: functional
Method in brief: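 After 48 h treatment, HepG2 were rinsed in ice-cold PBS and lysed 1–1.5 h on ice in buffer with 1% DTT. Lysate was spun at 10,000×g for 1 min at 4 °C; supernatant protein was measured by Bradford. Supernatant was mixed with 2× reaction buffer (1% DTT) plus caspase-3 chromogenic peptide substrate, held 4 h at 37 °C, and read at 405 nm.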

HepG2 [2] = assay: Induction of apoptosis in human HepG2 cells assessed as late apoptotic cells at 5 uM after 48 hrs by Annexin V-FITC/propidium iodide double staining-based flow cytometry (reference value: 4.3%); type: functional
A549 [3] = assay: Antiproliferative activity against human A549 cells after 72 hrs by MTT assay; type: functional, cell-based; details: A549, 72 h
HepG2 [4] = assay: Cell cycle arrest in human HepG2 assessed as accumulation at G2/M phase at 5 uM after 48 hrs by propidium iodide-staining based flow cytometry (reference value: 9.13%); type: functional
Method in brief: (§1)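 HepG2 cells at 5.0 × 10^5/well were grown 24 h, then treated at 0, 2.5, 5.0 or 10.0 µM for 48 h alongside medium-only wells. Cells fixed in 70% ice-cold ethanol for ≥24 h, treated with RNase A at 37 °C for 30 min, then stained with propidium iodide for 30 min at 4 °C in the dark. DNA content read by flow cytometry. Average of at least three experiments.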

A549 [5] = assay: Antiproliferative activity against human A549 cells at 0.1 uM after 72 hrs by MTT assay relative to control; type: functional
Method in brief: (§2)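 MTT assay in triplicate wells. Cells (2 × 10^3/well) were attached 24 h, then treated at 0.1, 1, 10, 50 or 100 µM for 24, 48 or 72 h. MTT added for 4 h, SDS solubilisation, absorbance at 570/650 nm. Inhibition = 1 − (OD treated − blank)/(OD control − blank). Reported as mean ± SD of three independent experiments.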

HepG2 [6] = assay: Induction of apoptosis in human HepG2 cells assessed as viable cells at 5 uM after 48 hrs by Annexin V-FITC/propidium iodide double staining-based flow cytometry (reference value: 86.4%); type: functional; details: HepG2, 48 h, read-out: Activity
HepG2 [7] = assay: Cell cycle arrest in human HepG2 assessed as accumulation at G2/M phase at 10 uM after 48 hrs by propidium iodide-staining based flow cytometry (reference value: 9.13%); type: functional; method in brief: as §1
HepG2 [8] = assay: Induction of apoptosis in human HepG2 cells assessed as intracellular free Ca2+ levels at 5 uM after 48 hrs by FL1 channel/FACS analysis (reference value: 14.2%); type: functional
Method in brief: (§3)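 HepG2 seeded at 5.0 × 10^5 cells/mL, 24 h at 37 °C in 5% CO2, then treated 48 h (2.5–20 µM). Harvested cells were washed in ice-cold PBS and loaded with 4 µM Fluo-3/AM for 30 min. After trypsinizing, they were washed twice and resuspended in HEPES, and fluorescence was measured in the FL-1 channel by flow cytometry. Values are averages of at least three independent experiments.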

A549 [9] = assay: Antiproliferative activity against human A549 cells at 50 uM after 24 hrs by MTT assay relative to control; type: functional; method in brief: as §2
HepG2 [10] = assay: Antiproliferative activity against human HepG2 cells at 100 uM after 48 hrs by MTT assay realtive to control; type: functional; method in brief: as §2
HepG2 [11] = assay: Antiproliferative activity against human HepG2 cells at 100 uM after 72 hrs by MTT assay realtive to control; type: functional; method in brief: as §2
HepG2 [12] = assay: Induction of apoptosis in human HepG2 cells assessed as early apoptotic cells at 5 uM after 48 hrs by Annexin V-FITC/propidium iodide double staining-based flow cytometry (reference value: 8.7%); type: functional
HepG2 [13] = assay: Antiproliferative activity against human HepG2 cells at 50 uM after 24 hrs by MTT assay realtive to control; type: functional; method in brief: as §2
HepG2 [14] = assay: Antiproliferative activity against human HepG2 cells after 24 hrs by MTT assay; type: functional, cell-based; details: HepG2, 24 h
Method in brief: (§4)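 MTT read-out. Cells seeded at 2 × 10^3/well, attached 24 h at 37 °C in 5% CO2, then exposed to 0.1–100 µM for 24, 48 or 72 h. MTT for 4 h, formazan dissolved in 10% SDS/NH4Cl for 10 h, absorbance at 570 nm corrected at 650 nm. % inhibition computed against untreated and blank wells. IC50 is the mean of at least three independent experiments.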

HepG2 [15] = assay: Cytotoxicity against human HepG2 cells at 10 uM after 48 hrs by LDH release assay (reference value: 100%); type: functional
Method in brief: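 LDH release. HepG2 cells at 1.0 × 10^5/well were incubated 24 h at 37 °C, then treated at 2.5–40 µM for 48 h. Cells lysed with 2% lysate for 1 h gave the full-release (100%) reference; medium-only cells were the low control. LDH in the supernatant was measured per kit. Triplicates, three independent repeats.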

HepG2 [16] = assay: Cell cycle arrest in human HepG2 assessed as decrease in cell levels at G0/G1 phase after 48 hrs by propidium iodide-staining based flow cytometry; type: functional; method in brief: as §1
HepG2 [17] = assay: Antiproliferative activity against human HepG2 cells after 72 hrs by MTT assay; type: functional, cell-based; details: HepG2, 72 h
[18] = biological target: T1, Epidermal growth factor receptor (Homo sapiens, UniProt P00533); details: HEK293, at 0.1 µM
T1 sequence (P00533 whole entry): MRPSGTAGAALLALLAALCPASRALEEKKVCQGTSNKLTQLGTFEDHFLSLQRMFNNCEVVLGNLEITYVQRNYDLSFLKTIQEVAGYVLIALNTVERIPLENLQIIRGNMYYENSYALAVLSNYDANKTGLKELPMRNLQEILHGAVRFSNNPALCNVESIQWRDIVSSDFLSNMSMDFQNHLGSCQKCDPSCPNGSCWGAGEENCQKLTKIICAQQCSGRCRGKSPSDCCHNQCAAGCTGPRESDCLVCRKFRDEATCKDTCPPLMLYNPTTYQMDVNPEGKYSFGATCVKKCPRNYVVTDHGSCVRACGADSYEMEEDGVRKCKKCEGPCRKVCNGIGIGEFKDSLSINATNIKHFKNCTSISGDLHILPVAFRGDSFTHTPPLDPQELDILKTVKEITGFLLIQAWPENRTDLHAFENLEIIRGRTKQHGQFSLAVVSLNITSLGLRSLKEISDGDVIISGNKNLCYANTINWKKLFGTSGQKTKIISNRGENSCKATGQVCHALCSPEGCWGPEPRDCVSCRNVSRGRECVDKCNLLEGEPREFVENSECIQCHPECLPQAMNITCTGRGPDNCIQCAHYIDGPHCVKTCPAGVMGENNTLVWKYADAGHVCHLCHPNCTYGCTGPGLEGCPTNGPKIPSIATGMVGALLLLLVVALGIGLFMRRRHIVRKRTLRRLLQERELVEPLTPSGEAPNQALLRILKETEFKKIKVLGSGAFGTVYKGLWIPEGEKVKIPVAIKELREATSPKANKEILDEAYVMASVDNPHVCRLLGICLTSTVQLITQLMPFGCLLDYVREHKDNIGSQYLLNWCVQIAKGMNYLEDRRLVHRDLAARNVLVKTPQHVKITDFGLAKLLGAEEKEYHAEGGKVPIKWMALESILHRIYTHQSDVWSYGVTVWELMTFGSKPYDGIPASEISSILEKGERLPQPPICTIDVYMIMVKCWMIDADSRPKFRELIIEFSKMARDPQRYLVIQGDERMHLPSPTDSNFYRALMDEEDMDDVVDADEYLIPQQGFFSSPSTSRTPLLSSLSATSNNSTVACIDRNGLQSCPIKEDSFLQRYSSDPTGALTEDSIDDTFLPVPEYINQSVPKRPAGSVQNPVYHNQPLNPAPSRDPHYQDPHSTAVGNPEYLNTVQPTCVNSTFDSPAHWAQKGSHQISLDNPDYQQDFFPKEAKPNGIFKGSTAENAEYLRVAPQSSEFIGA

[19] = biological target: T1, Epidermal growth factor receptor; details: HEK293, at 0.001 µM
HepG2 [20] = assay: Induction of mitochondrial membrane potential loss in human HepG2 cells assessed as mitochondrial membrane potential levels at 5 uM after 48 hrs by rhodamine-123 dye based FACS analysis (reference value: 90.4%); type: functional
[21] = biological target: T1, Epidermal growth factor receptor; type: cell-based, HEK293
HepG2 [22] = assay: Antiproliferative activity against human HepG2 cells at 0.1 uM after 48 hrs by MTT assay realtive to control; type: functional; method in brief: as §2
SH-SY5Y = assay: Antiproliferative activity against human SH-SY5Y cells after 72 hrs by MTT assay; type: functional, cell-based
A549 [23] = assay: Antiproliferative activity against human A549 cells at 50 uM after 72 hrs by MTT assay relative to control; type: functional; method in brief: as §2
HepG2 [24] = assay: Antiproliferative activity against human HepG2 cells at 10 uM after 48 hrs by MTT assay realtive to control; type: functional; method in brief: as §2
HepG2 [25] = assay: Induction of apoptosis in human HepG2 cells assessed as intracellular free Ca2+ levels after 48 hrs by FL1 channel/FACS analysis; type: functional, cell-based; method in brief: as §3
A549 [26] = assay: Antiproliferative activity against human A549 cells after 24 hrs by MTT assay; type: functional, cell-based; details: A549, 24 h; method in brief: as §4
A549 [27] = assay: Antiproliferative activity against human A549 cells at 1 uM after 24 hrs by MTT assay relative to control; type: functional; method in brief: as §2
HepG2 [28] = assay: Induction of apoptosis in human HepG2 cells assessed as intracellular free Ca2+ levels at 20 uM after 48 hrs by FL1 channel/FACS analysis (reference value: 14.2%); type: functional; method in brief: as §3

**Q.** What does the source list for `COc1cc2c(Nc3ccc(C#N)cc3)ncnc2cc1OCCCN1CCC(c2ccccc2)CC1`?
**A.** Activity (HepG2 [1]): 198%; Activity (HepG2 [2]): 2%; pIC50 (A549 [3]): 5.02; Activity (HepG2 [4]): 9.37%; Activity (A549 [5]): 5%; viability at 5 µM (HepG2 [6]): 17.3%; Activity (HepG2 [7]): 9.57%; Activity (HepG2 [8]): 43.2%; Activity (A549 [9]): 85.3%; Activity (HepG2 [10]): 102%; Activity (HepG2 [11]): 101%; Activity (HepG2 [12]): 80.7%; Activity (HepG2 [13]): 99.1%; pIC50 (HepG2 [14]): 4.89; Activity (HepG2 [15]): 69.27%; Activity (HepG2 [16]): Dose-dependent effect; pIC50 (HepG2 [17]): 5.28 to 5.34; inhibition [18]: 73.1%; inhibition [19]: 46.2%; Activity (HepG2 [20]): 87%; pIC50 [21]: 8.44; Activity (HepG2 [22]): 5.7%; pIC50 (SH-SY5Y): 5.11; Activity (A549 [23]): 86.6%; Activity (HepG2 [24]): 55.6%; Activity (HepG2 [25]): Dose-dependent effect; pIC50 (A549 [26]): 4.82; Activity (A549 [27]): 1.9%; Activity (HepG2 [28]): 52.7%

Source: ChEMBL document CHEMBL4130355, “Development of a series of novel 4-anlinoquinazoline derivatives possessing quinazoline skeleton: Design, synthesis, EGFR kinase inhibitory efficacy, and evaluation of anticancer activities in vitro” (Eur J Med Chem, 2017)
